From PubChem BioAssay
Active and inactive are the calls of the source.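 The calls were made as follows, unless noted: active = GFP response above 150% of the DMSO level; inconclusive = fewer than 70 events counted for a yeast strain; inactive = the rest.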

Assays:
[1] = RPL19A-GFP modulators, yeast TOR pathway, confirmation, cell-based, S. cerevisiae, flow cytometry, cherry picks, mother/daughter gates (AID 2270;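 active = GFP response below 50% of the DMSO control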); conditions: S. cerevisiae RPL19A-GFP strain, 3 h, at 10 µM, stronger effect = lower value, 100 = same GFP as DMSO wells
[2] = LAP4-GFP expression modulators in yeast, confirmation, cell-based, cherry picks, flow cytometry, mother/daughter gates (AID 2271;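 active = GFP response above 150% of the DMSO control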;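 also: ratio of sample to DMSO plate mean so 100% equals DMSO level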); conditions: S. cerevisiae LAP4-GFP strain, 3 h, at 10 µM, stronger effect = higher value, 100 means same as DMSO control
Procedure, shortened: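 Test system: GFP-fusion yeast strain / Amount: 0.2 OD600 cells / Buffer or medium: SC medium / Dosing: 10 µM single dose / Incubation: compound exposure 3 h at 30 °C, end-over-end rotation / Detection: HT flow cytometry, GFP fluorescence channel / Evaluation: median GFP fluorescence as percent of plate-mean DMSO wells / Control set: DMSO-only negative wells, rapamycin 400 ng/mL positive wells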

[3] = modulators of MEP2-GFP levels in yeast, confirmation, S. cerevisiae, flow cytometry GFP, cherry picks (AID 2272;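 active = GFP response above 150% of the DMSO control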;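 also: ratio of well signal to plate DMSO mean so 100% equals DMSO level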); conditions: S. cerevisiae MEP2-GFP strain, 3 h, at 10 µM, stronger effect = higher value
[4] = AGP1-GFP expression modulators, hit retest, confirmation, cell-based, flow cytometry, S. cerevisiae, cherry picks (AID 2273);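 also: median GFP channel fluorescence over the whole cell population gate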; conditions: S. cerevisiae AGP1-GFP strain, 3 h, at 10 µM
[5] = modulators of CIT2-GFP expression in yeast, confirmation, S. cerevisiae, GFP fusion, cherry picks, mother/daughter gates (AID 2274); conditions: S. cerevisiae CIT2-GFP strain, flow cytometry, 3 h, at 10 µM, stronger effect = higher value
[6] = measured here: daughter cell gate
[7] = measured here: mother cell gate
[8] = measured here: daughter cell gate response
[9] = measured here: mother cell gate response

Row | SMILES | GFP response vs DMSO [1] | GFP response vs DMSO [1, 6] | GFP response vs DMSO [1, 7] | GFP response relative to DMSO [2] | GFP response relative to DMSO [2, 8] | GFP response relative to DMSO [2, 9] | GFP response vs DMSO [3] | GFP response, % of DMSO [4] | GFP response, % of DMSO [5] | GFP response, % of DMSO [5, 6] | GFP response, % of DMSO [5, 7]
1 | Cc1ccc(C(c2cc(Cl)c3cccnc3c2O)N2CCN(C)CC2)cc1 (stereo not drawn) | 81.4% (inactive) | 94.4% | 67.7% | 184% (active) | 141% | 208% | 116% (inactive) | 95.9% (inactive) | 119% (inactive) | 97.4% | 113%
2 | Cc1cccc(Sc2ccc([N+](=O)[O-])cc2[N+](=O)[O-])n1 | 102% (inactive) | 100% | 102% | 97.4% (inactive) | 100% | 98.3% | 104% (inactive) | 101% (inactive) | 100% (inactive) | 101% | 99.8%
3 | NC(=O)COc1ccc(C(=O)/C=C2/C(=O)Nc3ccccc32)cc1 | 94% (inactive) | 93.4% | 81% | 95.4% (inactive) | 91.2% | 96.1% | 94.1% (inactive) | 107% (inactive) | 101% (inactive) | 103% | 101%
4 | COC(=O)Cc1csc(Nc2ccc(F)c(Cl)c2)n1 | 101% (inactive) | 102% | 100% | 97.4% (inactive) | 98.7% | 98.3% | 95.7% (inactive) | 93.7% (inactive) | 110% (inactive) | 106% | 107%
5 | CC(=O)c1ccccc1NCC(=O)Nc1ccc(C)cc1 | 96.3% (inactive) | 95% | 96% | 99.8% (inactive) | 98.2% | 101% | 103% (inactive) | 100% (inactive) | 93.4% (inactive) | 95.2% | 92.8%
6 | Cc1cc(OCC(=O)Nc2ccc(S(=O)(=O)N3CCN(C)CC3)cc2)ccc1Br | 98% (inactive) | 98.7% | 97.3% | 97.7% (inactive) | 99% | 97.4% | 101% (inactive) | 106% (inactive) | 101% (inactive) | 101% | 103%
7 | O=C1C=CC(=O)N1c1ccc(Sc2ccc([N+](=O)[O-])cc2)cc1 | 74% (inactive) | 96.8% | 61.1% | 143% (inactive) | 142% | 124% | 125% (inactive) | 106% (inactive) | 79.7% (inactive) | 90.5% | 63.8%
8 | Cc1ncc2c(n1)-c1cc(F)ccc1SC2 | 104% (inactive) | 105% | 103% | 87.6% (inactive) | 89.6% | 85.5% | 109% (inactive) | 94.5% (inactive) | 113% (inactive) | 116% | 109%
9 | O=C(Nc1nccs1)C1CCCN1S(=O)(=O)c1ccc(F)cc1 (stereo not drawn) | 98.8% (inactive) | 99.8% | 100% | 96.2% (inactive) | 100% | 95.2% | 100% (inactive) | 100% (inactive) | 110% (inactive) | 103% | 114%
10 | O=C(N/N=C/c1ccc(-c2ccc(Br)cc2)o1)c1ccc2c(c1)OCO2 | 102% (inactive) | 98.6% | 101% | 99.5% (inactive) | 95.9% | 98.4% | 103% (inactive) | 98.8% (inactive) | 102% (inactive) | 99.2% | 98.1%
11 | COc1cccc2c1Oc1ncccc1N(C(=O)CCC(=O)NCc1ccc(C)cc1)C2 | 101% (inactive) | 100% | 103% | 95.7% (inactive) | 94.2% | 96.2% | 99% (inactive) | 106% (inactive) | 98.8% (inactive) | 99.2% | 98.1%
12 | COc1ccc(C2CC(c3cccs3)=NN2S(=O)(=O)c2ccc(C)cc2)cc1 (stereo not drawn) | 98.7% (inactive) | 99.1% | 98.6% | 106% (inactive) | 105% | 107% | 104% (inactive) | 106% (inactive) | 106% (inactive) | 106% | 106%
13 | CCOc1ccc(-c2nc(-c3ccc(OC)cc3)no2)cc1OCC | 101% (inactive) | 101% | 101% | 94.2% (inactive) | 92.2% | 93.6% | 102% (inactive) | 96% (inactive) | 99.3% (inactive) | 100% | 99.1%
14 | C=CCn1c(=O)c(C(=O)Nc2ccccc2C(=O)OCC)c(O)c2ccccc21 | 100% (inactive) | 101% | 101% | 87.2% (inactive) | 86.4% | 89.7% | 99.5% (inactive) | 101% (inactive) | 96.4% (inactive) | 96.4% | 95.6%
15 | COc1cccc(N=Nc2ccc3cccnc3c2O)c1 | 99.8% (inactive) | 97.6% | 101% | 147% (inactive) | 140% | 146% | 120% (inactive) | 93.2% (inactive) | 98.8% (inactive) | 103% | 96.8%
16 | Cc1cccc(NC(=O)/C(C#N)=C/c2ccccc2Cl)n1 | 91.2% (inactive) | 91% | 86.6% | 147% (inactive) | 133% | 145% | 153% (inactive) | 109% (inactive) | 112% (inactive) | 117% | 103%
17 | O=C(NCc1ccccc1)c1nc(S(=O)(=O)Cc2ccccc2)ncc1Cl | 101% (inactive) | 99.2% | 98.5% | 108% (inactive) | 108% | 108% | 100% (inactive) | 104% (inactive) | 96.5% (inactive) | 93.2% | 98.7%

Row | SMILES | GFP response vs DMSO [1] | GFP response vs DMSO [1, 6] | GFP response vs DMSO [1, 7] | GFP response relative to DMSO [2] | GFP response relative to DMSO [2, 8] | GFP response relative to DMSO [2, 9] | GFP response vs DMSO [3] | GFP response, % of DMSO [4] | GFP response, % of DMSO [5] | GFP response, % of DMSO [5, 6] | GFP response, % of DMSO [5, 7]
18 | CC(C)c1ccc2c(c1)C1(NN=C(c3ccccc3)S1)C(=O)N2 (stereo not drawn) | 105% (inactive) | 107% | 104% | 96.2% (inactive) | 95.6% | 98.3% | 100% (inactive) | 95.7% (inactive) | 91.3% (inactive) | 96.5% | 88%
19 | CCCCNC(=O)c1c(O)c2cccc3c2n(c1=O)CCC3 | 98.8% (inactive) | 98.4% | 99.8% | 97.4% (inactive) | 95.6% | 100% | 100% (inactive) | 100% (inactive) | 97.8% (inactive) | 96.5% | 97.7%
20 | COc1cccc(N=Nc2ccc(O)c3ncccc23)c1 | 98.2% (inactive) | 97.4% | 98% | 224% (active) | 205% | 228% | 117% (inactive) | 91.3% (inactive) | 105% (inactive) | 106% | 99.7%
21 | Cc1ccc(-n2ncc(C#N)c2/N=C/N(C)C)cc1 | 103% (inactive) | 101% | 103% | 101% (inactive) | 101% | 103% | 107% (inactive) | 94.2% (inactive) | 94.4% (inactive) | 92% | 79.7%
22 | CCOC(=O)CS(=O)(=O)c1nc(-c2ccc(F)cc2)cc(C(F)(F)F)n1 | 109% (inactive) | 113% | 102% | 170% (active) | 170% | 165% | 113% (inactive) | 108% (inactive) | 116% (inactive) | 123% | 106%
23 | CCc1c2ccccc2nn1-c1ccccc1C(=O)C(C)=O | 95.8% (inactive) | 97.3% | 94% | 102% (inactive) | 101% | 102% | 103% (inactive) | 100% (inactive) | 98.6% (inactive) | 99.3% | 98.2%
24 | O=C(O)CSC1CC(=O)N(c2ccc(Cl)c(Cl)c2)C1=O (stereo not drawn) | 97.8% (inactive) | 97.8% | 97.5% | 108% (inactive) | 113% | 107% | 101% (inactive) | 101% (inactive) | 100% (inactive) | 99.3% | 100%
25 | O=C1C(Cl)=C(NCCc2ccccc2)C(=O)N1CCc1ccccc1 | 103% (inactive) | 103% | 104% | 106% (inactive) | 107% | 101% | 112% (inactive) | 103% (inactive) | 106% (inactive) | 106% | 106%
26 | O=C(OCn1ncc(Br)c(Br)c1=O)c1ccccc1Cl | 94.1% (inactive) | 96.2% | 90.1% | 172% (active) | 150% | 167% | 112% (inactive) | 105% (inactive) | 95% (inactive) | 104% | 86.3%
27 | CCc1nnc(NC(=O)CSc2nnc(C3CCCCC3)n2-c2cccc(Cl)c2)s1 | 98.2% (inactive) | 98.5% | 98.6% | 100% (inactive) | 99.3% | 99.5% | 102% (inactive) | 101% (inactive) | 101% (inactive) | 102% | 100%
28 | CCOC(=O)CNc1c(-c2ccccc2)nc2ccc(Cl)cn12 | 96% (inactive) | 97.8% | 96.4% | 109% (inactive) | 105% | 114% | 97.5% (inactive) | 98% (inactive) | 95% (inactive) | 98.3% | 93.3%
29 | Cc1ccc(-c2csc(NC(=O)c3cccc([N+](=O)[O-])c3)n2)cc1 | 101% (inactive) | 98.1% | 97.5% | 97% (inactive) | 95.9% | 97.3% | 107% (inactive) | 99.6% (inactive) | 98.8% (inactive) | 97.4% | 93.2%
30 | Cc1cccc(C(=O)NNC(=S)NC(=O)c2ccccc2)c1 | 107% (inactive) | 110% | 105% | 122% (inactive) | 117% | 128% | 109% (inactive) | 102% (inactive) | 105% (inactive) | 116% | 99.7%
31 | O=C(Nc1nc(-c2ccc(Cl)cc2)cs1)c1cccnc1 | 96.8% (inactive) | 87.8% | 98.3% | 105% (inactive) | 101% | 104% | 99% (inactive) | 99.4% (inactive) | 95.9% (inactive) | 93.8% | 95.6%
32 | Cc1cccn2c(=O)c(/C=C(\C#N)C(N)=O)c(N3CCN(Cc4ccc5c(c4)OCO5)CC3)nc12 | 101% (inactive) | 101% | 102% | 101% (inactive) | 103% | 101% | 101% (inactive) | 100% (inactive) | 110% (inactive) | 110% | 112%
33 | CCN(CC(O)Cn1c2ccccc2c2ccccc21)S(=O)(=O)c1ccc(F)cc1 (stereo not drawn) | 96% (inactive) | 96.5% | 96.7% | 108% (inactive) | 107% | 108% | 97.5% (inactive) | 95.8% (inactive) | 96.4% (inactive) | 96.4% | 94.5%
